From ChEMBL document CHEMBL4346742, “The parmodulin NRD-21 is an allosteric inhibitor of PAR1 Gq signaling with improved anti-inflammatory activity and stability” (Bioorg Med Chem, 2019) come the findings set out here.

In brackets after ≈: the same amount, converted by molar mass. Activity calls are given as the source filed them. The calls are words filed in the database; no cut-off is given here.

The target of data set [1] is T1, Proteinase-activated receptor 1 (Homo sapiens) (UniProt P25116).
T1 sequence (whole entry): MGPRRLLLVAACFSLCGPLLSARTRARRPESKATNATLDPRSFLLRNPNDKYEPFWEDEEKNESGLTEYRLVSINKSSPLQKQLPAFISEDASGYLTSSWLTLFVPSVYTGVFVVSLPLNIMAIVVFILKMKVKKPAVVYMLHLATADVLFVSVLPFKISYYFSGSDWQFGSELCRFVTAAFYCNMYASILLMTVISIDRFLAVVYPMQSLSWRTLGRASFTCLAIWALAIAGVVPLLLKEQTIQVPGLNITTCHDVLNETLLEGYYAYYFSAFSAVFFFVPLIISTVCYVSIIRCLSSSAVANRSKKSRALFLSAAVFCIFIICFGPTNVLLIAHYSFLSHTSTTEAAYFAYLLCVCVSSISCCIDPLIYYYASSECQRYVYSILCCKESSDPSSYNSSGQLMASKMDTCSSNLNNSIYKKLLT
The data set is described as follows: Negative allosteric modulation of PAR1 in human EAhy926 cells assessed as reduction in TFLLRN-NH2-induced intracellular calcium mobilization at 10 uM incubated for 15 mins followed by TFLLRN-NH2 addition by Fluo-4-AM dye based fluorescence assay relative to control. Type of data set: functional, cell-based. In a few lines: (§1)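 Adherent EA.hy926 endothelial cells in 96-well format, intracellular Ca2+ mobilization triggered by PAR1 agonist TFLLRN-NH2 at 5 µM; single-point % inhibition at 10 µM (n = 4 wells, SEM); 7-point concentration-response curves, 3 wells per concentration, pIC50 from 4-variable non-linear regression; average IC50 ± SEM over independent assays.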
Background: Calcium assays in cells follow changes in intracellular calcium, usually with a dye or a luminescent sensor.

For data set [2], the target named is Translocator protein (Rattus norvegicus) (UniProt P16257). The data set is described as follows: Inhibition of rat PBR at 10 uM.
Data set [3] has as its target T2, Proteinase-activated receptor 1 (Homo sapiens, UniProt P25116).
T2 sequence (P25116 whole entry): T1 sequence (whole entry)
The data set is described as follows: Negative allosteric modulation of PAR1 in human EAhy926 cells assessed as reduction in TFLLRN-NH2-induced intracellular calcium mobilization incubated for 15 mins followed by TFLLRN-NH2 addition by Fluo-4-AM dye based fluorescence assay. It counts as functional, cell-based. In a few lines: as §1

Data set [4] concerns the target Proteinase-activated receptor 2 (Homo sapiens) (UniProt P55085). The data set is described as follows: Negative allosteric modulation of PAR2 in human EAhy926 cells assessed as reduction in SLIGKV-NH2-induced intracellular calcium mobilization at 0.316 to 10 uM incubated for 15 mins followed by TFLLRN-NH2 addition by Fluo-4-AM dye based fluorescence assay relative to control. Type of data set: functional, cell-based.

The target in data set [5] is T1, Proteinase-activated receptor 1 (Homo sapiens). The data set is described as follows: Reversible inhibition of PAR1 in human EAhy926 cells assessed as reduction in TFLLRN-NH2-induced intracellular calcium mobilization at 10 uM incubated for 15 mins and washed in buffer followed by TFLLRN-NH2 addition by Fluo-4-AM dye based fluorescence assay relative to control. Type of data set: functional, cell-based.

Data set [6] is described as follows: Stability in human microsomes for 1 hr. It counts as ADME, Microsome. The conditions noted are these: read-out: Stability. In a few lines:
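Human liver microsomes, % remaining after 1 h.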

For data set [7], the target named is Beta-1 adrenergic receptor (Homo sapiens) (UniProt P08588). The data set is described as follows: Inhibition of beta1 adrenoceptor (unknown origin) at 10 uM by radio ligand binding assay.
Data set [8] deals with Beta-3 adrenergic receptor (Homo sapiens) (UniProt P13945). Nature of the data set: Inhibition of beta3 adrenoceptor (unknown origin) at 10 uM by radio ligand binding assay.
Another data set concerns HepG2. Nature of the data set: Cytotoxicity against human HepG2 cells assessed as reduction in cell viability. It counts as cell-based. In a few lines: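 Human HepG2 cells; cytotoxicity reported as CC50.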
Data set [9] is described as follows: Solubility in 2.5% DMSO. It counts as physicochemical. In a few lines: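 Kinetic aqueous solubility assay with 2.5% DMSO.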
A short description of data set [10]: Stability in mouse plasma at 10 uM measured at 4 hrs by LC-MS analysis. Type of data set: ADME, cell-free. In a few lines: (§2)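 Compound incubated in mouse or human plasma; % parent remaining at 4 h.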
A short description of data set [11]: Stability in human plasma at 10 uM measured at 4 hrs by LC-MS analysis. It counts as ADME, cell-free. In a few lines:
as §2

In another data set the test system is HUVEC (human). Nature of the data set: Antiinflammatory activity in human HUVEC cells assessed as inhibition of TNFalpha-induced TF expression at 10 uM preincubated for 1 hr followed by TNFalpha addition and measured after 3 hrs by qPCR analysis.
The subject of the next data set is Platelet. Nature of the data set: Antiplatelet activity in human washed platelets assessed as inhibition of SFLLRN-NH2-induced platelet aggregation at 10 uM incubated for 2 mins followed by SFLLRN-NH2 addition and monitored for 5 mins by lumi-aggregometery.
The target of data set [12] is T1, Proteinase-activated receptor 1 (Homo sapiens). Nature of the data set: Negative allosteric modulation of PAR1 in human EAhy926 cells assessed as reduction in TFLLRN-NH2-induced intracellular calcium mobilization incubated for 15 mins followed by TFLLRN-NH2 addition by Fluo-4-AM dye based fluorescence assay relative to control. It counts as functional, cell-based. An outline of the steps:
as §1

A short description of data set [13]: Stability in mouse plasma at 20 uM measured at 4 hrs by LC-MS analysis. It counts as ADME, cell-free. In a few lines: as §2
Data set [14] can be described thus: Stability in human plasma at 20 uM measured at 4 hrs by LC-MS analysis. Type of data set: ADME, cell-free. An outline of the steps:
as §2

Data set [15] addresses Sodium-dependent noradrenaline transporter (Homo sapiens) (UniProt P23975). The data set is described as follows: Inhibition of NET receptor (unknown origin) at 10 uM.
The target in data set [16] is T1, Proteinase-activated receptor 1 (Homo sapiens). Nature of the data set: Negative allosteric modulation of PAR1 in human EAhy926 cells assessed as reduction in TFLLRN-NH2-induced intracellular calcium mobilization at 0.0316 to 3.16 uM incubated for 15 mins followed by TFLLRN-NH2 addition by Fluo-4-AM dye based fluorescence assay relative to control.
Data set [17] shares this target. Conditions: 0.316 uM.
Data set [18] has the same target. Nature of the data set: Negative allosteric modulation of PAR1 in human EAhy926 cells assessed as reduction in TFLLRN-NH2-induced intracellular calcium mobilization at 31.6 uM incubated for 15 mins followed by TFLLRN-NH2 addition by Fluo-4-AM dye based fluorescence assay relative to control. Type of data set: functional, cell-based.

Chain of Proteinase-activated receptor 2 (Homo sapiens) (P55085 whole entry): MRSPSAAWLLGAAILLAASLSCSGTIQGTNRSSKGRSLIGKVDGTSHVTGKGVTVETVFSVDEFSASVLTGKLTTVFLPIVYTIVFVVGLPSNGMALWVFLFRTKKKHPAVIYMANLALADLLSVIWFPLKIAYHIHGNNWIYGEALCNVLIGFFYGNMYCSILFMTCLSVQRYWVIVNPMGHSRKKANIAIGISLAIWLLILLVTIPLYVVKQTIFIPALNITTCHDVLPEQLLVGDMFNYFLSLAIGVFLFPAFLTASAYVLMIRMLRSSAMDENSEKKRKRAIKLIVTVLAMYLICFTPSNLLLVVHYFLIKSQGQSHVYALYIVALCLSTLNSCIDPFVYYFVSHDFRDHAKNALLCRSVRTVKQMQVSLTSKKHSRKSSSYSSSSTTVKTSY
Chain of Translocator protein (Rattus norvegicus) (P16257 whole entry, looked up): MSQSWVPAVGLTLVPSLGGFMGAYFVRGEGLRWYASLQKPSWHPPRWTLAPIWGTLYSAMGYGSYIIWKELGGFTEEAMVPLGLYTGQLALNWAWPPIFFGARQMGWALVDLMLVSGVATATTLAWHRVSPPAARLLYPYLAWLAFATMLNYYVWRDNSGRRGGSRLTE
Chain of Beta-1 adrenergic receptor (Homo sapiens) (P08588 whole entry, looked up): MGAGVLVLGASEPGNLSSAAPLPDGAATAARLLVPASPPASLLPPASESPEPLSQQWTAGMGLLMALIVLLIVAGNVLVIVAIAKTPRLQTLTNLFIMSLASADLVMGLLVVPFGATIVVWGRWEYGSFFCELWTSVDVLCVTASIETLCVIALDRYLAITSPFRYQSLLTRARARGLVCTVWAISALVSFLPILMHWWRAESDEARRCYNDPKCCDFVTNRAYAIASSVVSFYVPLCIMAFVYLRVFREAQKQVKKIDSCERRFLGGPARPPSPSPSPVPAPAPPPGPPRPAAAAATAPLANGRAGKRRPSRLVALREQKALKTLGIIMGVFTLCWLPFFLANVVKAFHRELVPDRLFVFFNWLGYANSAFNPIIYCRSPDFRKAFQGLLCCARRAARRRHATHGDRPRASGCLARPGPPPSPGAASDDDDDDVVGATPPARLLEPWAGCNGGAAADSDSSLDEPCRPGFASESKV
Chain of Beta-3 adrenergic receptor (Homo sapiens) (P13945 whole entry, looked up): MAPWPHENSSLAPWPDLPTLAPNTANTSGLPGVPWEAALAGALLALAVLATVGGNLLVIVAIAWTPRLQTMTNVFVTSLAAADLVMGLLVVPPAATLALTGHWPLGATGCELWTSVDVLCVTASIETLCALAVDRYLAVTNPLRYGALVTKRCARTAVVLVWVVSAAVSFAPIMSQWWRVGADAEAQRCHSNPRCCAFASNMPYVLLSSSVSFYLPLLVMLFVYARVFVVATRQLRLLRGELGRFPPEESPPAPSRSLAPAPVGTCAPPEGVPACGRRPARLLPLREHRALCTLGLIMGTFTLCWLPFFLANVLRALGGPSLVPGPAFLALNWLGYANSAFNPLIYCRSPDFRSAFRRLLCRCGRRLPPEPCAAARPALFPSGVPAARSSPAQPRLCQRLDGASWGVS
Chain of Sodium-dependent noradrenaline transporter (Homo sapiens) (P23975 whole entry): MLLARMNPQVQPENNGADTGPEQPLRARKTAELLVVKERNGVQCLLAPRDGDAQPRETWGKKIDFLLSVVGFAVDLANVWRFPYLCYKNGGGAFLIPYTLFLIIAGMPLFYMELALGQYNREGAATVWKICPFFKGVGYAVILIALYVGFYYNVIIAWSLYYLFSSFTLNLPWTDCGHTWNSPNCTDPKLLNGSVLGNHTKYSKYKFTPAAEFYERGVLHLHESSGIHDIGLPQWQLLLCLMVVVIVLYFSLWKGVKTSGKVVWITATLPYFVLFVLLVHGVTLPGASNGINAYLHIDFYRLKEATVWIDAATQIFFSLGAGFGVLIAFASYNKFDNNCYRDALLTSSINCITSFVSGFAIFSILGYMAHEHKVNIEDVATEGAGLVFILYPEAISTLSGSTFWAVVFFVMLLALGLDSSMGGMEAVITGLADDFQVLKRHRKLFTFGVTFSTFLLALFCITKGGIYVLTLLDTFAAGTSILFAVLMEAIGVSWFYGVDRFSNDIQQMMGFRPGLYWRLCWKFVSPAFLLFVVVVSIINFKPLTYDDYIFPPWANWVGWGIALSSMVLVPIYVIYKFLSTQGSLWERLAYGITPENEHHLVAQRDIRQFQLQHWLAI

In general, inhibition refers to the drop in the measured response relative to a control, in per cent. As to `COC(C)C(=O)Nc1cccc(NC(=O)c2ccccc2Br)c1` (stereo not drawn), in [1], the inhibition was 58%.
On the same count and under the same terms, to `O=C(Nc1cccc(NC(=O)C2CCCC2)c1)c1ccccc1Br` belongs 65%; to `CCCCOc1cccc(NC(=O)c2ccccc2Br)c1`, 57%.
A word on the CC50: it is the concentration that lowers cell viability or growth by half. As usually defined, the solubility (kinetic) is the concentration staying in solution when a stock, usually in DMSO, is diluted into the medium. Regarding `CCCC(=O)Nc1cccc(NC(=O)c2ccccc2Br)c1`, the inhibition in data set [2] was 84%; in data set [7] it was 49%; in data set [8] it was 32%. Besides, the IC50 in data set [3] (read-out: IC50) was 570 nM. In [4], the inhibition result is “inactive”. For the same compound, the inhibition result (in [5]; with HUVEC (human)) was “Active” throughout. Further, in data set [6], the remaining at 1 h worked out at 99%. Besides, the CC50 with HepG2 was > 150000 nM. Further, the kinetic solubility in data set [9] came out at 24 µM (≈ 8.67 µg/mL). Also, the results for the Stability in data set [10] and in data set [11] were < 1% and 79%, respectively. Also, the inhibition at 10 µM in the data set with Platelet worked out at 100%.
`CCOC(=O)Nc1cccc(NC(=O)c2ccccc2Br)c1`: in data set [1], the inhibition is 60%.
For the compound `CCC(O)C(=O)Nc1cccc(NC(=O)c2ccccc2Br)c1` (stereo not drawn), the inhibition in [1] worked out at 21%.
`CCCCNc1cccc(NC(=O)c2ccccc2Br)c1`: in data set [1], the inhibition was 85%. In [4], the inhibition result is “inactive”. Besides, the inhibition result in data set [5] was “Active”.
With `O=C(Nc1cccc(NC(=O)[C@@H]2CCCN2)c1)c1ccccc1Br`, in data set [1], the inhibition was 4%.
On the same count and under the same terms, the figure for `O=C(Nc1cccc(NC(=O)c2ccccc2Br)c1)c1ccccc1` is 58%; for `O=C(Nc1cccc(NC(=O)C2CCCO2)c1)c1ccccc1Br` (stereo not drawn) it is 42%.
On the same count and under the same terms, the figure for `CN(C)CC(=O)Nc1cccc(NC(=O)c2ccccc2Br)c1` is 3%.
Regarding `CCCNC(=O)c1cccc(NC(=O)c2ccccc2Br)c1`, the IC50 in [3] (read-out: IC50) stood at 220 nM. In addition, the inhibition in [1] is 63%; in [12] it was 50%.
With `O=C(Nc1cccc(NC(=O)c2ccccc2Br)c1)c1cnco1`, the inhibition came to 67% in [2], 90% in [1] and 31% in data set [15]. In addition, the IC50 in data set [3] (read-out: IC50) turned out to be 370 nM. Besides, in data set [4], the inhibition entry was “inactive”. In addition, the inhibition result (in [5]; in the data set with HUVEC (human); in data set [16]) was “Active” throughout. In addition, the Stability in data set [13] stood at 32%; in data set [14] it was 97%. Besides, in data set [6], the remaining at 1 h is 99%. Besides, the 50% cytotoxic concentration (CC50) in the data set with HepG2 was > 150000 nM. This compound also had a kinetic solubility in data set [9] of 17 µM (≈ 6.57 µg/mL). For the same compound, in the data set on Platelet, the inhibition at 10 µM was 100%.
With `O=C(Nc1cccc(NC(=O)C2CCOC2)c1)c1ccccc1Br` (stereo not drawn), the inhibition in data set [1] is 44%.
Consider `CCCCC(=O)Nc1cccc(NC(=O)c2ccccc2Br)c1`, for which the inhibition in data set [1] was determined as 23%.
For `COCCC(=O)Nc1cccc(NC(=O)c2ccccc2Br)c1`, the inhibition in data set [1] stood at 39%.
With `O=C(Nc1cccc(NC(=O)[C@H]2CCCN2)c1)c1ccccc1Br`, in data set [1], the inhibition amounted to 63%.
Take `C#CCCC(=O)Nc1cccc(NC(=O)c2ccccc2Br)c1`: the IC50 in data set [3] (read-out: pIC50 (converted)) was > 10000 nM.
Take `COCCNc1cccc(NC(=O)c2ccccc2Br)c1`: the inhibition in [1] was 43%.
For the compound `CC(C)(C)OC(=O)N1CCC[C@@H]1C(=O)Nc1cccc(NC(=O)c2ccccc2Br)c1`, the inhibition in data set [1] turned out to be 65%.
Same read-out and setting: the figure for `CCCN(CCC)c1cccc(NC(=O)c2ccccc2Br)c1` is 13%.
Take `O=C(Nc1cccc(NC(=O)c2ccccc2Br)c1)c1ccco1`: the IC50 in data set [3] (read-out: IC50) was 320 nM. The inhibition in [1] was 92%. The inhibition result in data set [4] was “inactive”. In addition, in data set [5], the inhibition result was “Active”.
On to `CCC(=O)Nc1cccc(NC(=O)c2ccccc2Br)c1`, for which, in [1], the inhibition stood at 54%.
`O=C(CC(F)(F)F)Nc1cccc(NC(=O)c2ccccc2Br)c1`: in [3] (read-out: IC50), the IC50 came out at 380 nM. In addition, in [1], the inhibition was 88%. Also, the inhibition result in data set [4] was “inactive”. Also, the inhibition entry in data set [5] is “Active”.
In the case of `CCOC(=O)N[C@@H]1CC[C@@H]2[C@@H](C1)C[C@H]1C(=O)O[C@H](C)[C@H]1[C@H]2/C=C/c1ccc(-c2cccc(F)c2)cn1`, the inhibition result in data set [4] and in data set [5] was “inactive” each time. Further, in data set [17], the inhibition was > 75%.
As to `CCC(C)C(=O)Nc1cccc(NC(=O)c2ccccc2Br)c1` (stereo not drawn), the inhibition in data set [1] turned out to be 27%.
With `CC(C)[C@@H](O)C(=O)Nc1cccc(NC(=O)c2ccccc2Br)c1`, the inhibition in data set [1] amounted to 25%.
Same read-out and setting: the figure for `O=C(O)CC(=O)Nc1cccc(NC(=O)c2ccccc2Br)c1` is 37%; for `COCC(=O)Nc1cccc(NC(=O)c2ccccc2Br)c1` it is 38%; for `CCCNCc1cccc(NC(=O)c2ccccc2Br)c1` it is 17%.
For the compound `COC(=O)Nc1cccc(NC(=O)c2ccccc2Br)c1`, the inhibition in data set [1] was found to be 42%.
Still for that read-out and setting: the figure for `CC(C)[C@H](O)C(=O)Nc1cccc(NC(=O)c2ccccc2Br)c1` is 48%.
Regarding `O=C(Nc1cccc(NC(=O)c2ccccc2Br)c1)c1cocn1`, in [3] (read-out: IC50), the IC50 stood at 420 nM. Also, the results for the inhibition in data set [1] and in [18] were 82% and 50%, respectively. Further, the inhibition result in [4] was “inactive”. Besides, the inhibition entry in data set [5] was “Active”.
`CC(C)(C)OC(=O)N1CCC[C@H]1C(=O)Nc1cccc(NC(=O)c2ccccc2Br)c1`: the inhibition in data set [1] was -8%.
On the same count and under the same terms, the figure for `COC(=O)CC(=O)Nc1cccc(NC(=O)c2ccccc2Br)c1` is 11%; for `NC(=O)CC(=O)Nc1cccc(NC(=O)c2ccccc2Br)c1` it is 36%; for `CC(C)CC(=O)Nc1cccc(NC(=O)c2ccccc2Br)c1` it is 82%.
